Measured values taken from ChEMBL document CHEMBL2021884, “Azaindenoisoquinolines as topoisomerase I inhibitors and potential anticancer agents: a systematic study of structure-activity relationships” (2012).
The source made the active and inactive calls. No cut-off for these calls is given here.

Tests used:
HCT-116 [1] = assay: Growth inhibition of human HCT116 cells after 48 hrs by sulforhodamine B assay; type: functional; settings: HCT-116, 48 h
Method in brief: (§1)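 NCI 60-cell-line screen: cells exposed 48 h to five 10-fold dilutions starting at 100 μM (range 10−4 to 10−8 M), then stained with sulforhodamine B. Optical densities relative to control plotted against log concentration. GI50 interpolated between points above and below 50% growth. Single determinations.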

SN12C [2] = assay: Growth inhibition of human SN12C cells after 48 hrs by sulforhodamine B assay; type: functional; method in brief: as §1
HOP-62 [3] = assay: Growth inhibition of human HOP62 cells after 48 hrs by sulforhodamine B assay; type: functional; settings: HOP-62, 48 h; method in brief: as §1
OVCAR-3 [4] = assay: Growth inhibition of human OVCAR3 cells after 48 hrs by sulforhodamine B assay; type: functional; settings: OVCAR-3, 48 h; method in brief: as §1
MCF7 [5] = assay: Growth inhibition of human MCF7 cells after 48 hrs by sulforhodamine B assay; type: functional; settings: MCF7, 48 h; method in brief: as §1
UACC-62 [6] = assay: Growth inhibition of human UACC62 cells after 48 hrs by sulforhodamine B assay; type: functional; settings: UACC-62, 48 h; method in brief: as §1
[7] = biological target: T1, DNA topoisomerase 1 (Homo sapiens) (UniProt P11387); assay: Inhibition of human recombinant topoisomerase 1-mediated DNA cleavage using [32P]-3'-end-labeled 117-bp DNA fragment as substrate at 0.1 to 100 uM after 20 mins by SDS-PAGE analysis
T1 sequence (whole entry): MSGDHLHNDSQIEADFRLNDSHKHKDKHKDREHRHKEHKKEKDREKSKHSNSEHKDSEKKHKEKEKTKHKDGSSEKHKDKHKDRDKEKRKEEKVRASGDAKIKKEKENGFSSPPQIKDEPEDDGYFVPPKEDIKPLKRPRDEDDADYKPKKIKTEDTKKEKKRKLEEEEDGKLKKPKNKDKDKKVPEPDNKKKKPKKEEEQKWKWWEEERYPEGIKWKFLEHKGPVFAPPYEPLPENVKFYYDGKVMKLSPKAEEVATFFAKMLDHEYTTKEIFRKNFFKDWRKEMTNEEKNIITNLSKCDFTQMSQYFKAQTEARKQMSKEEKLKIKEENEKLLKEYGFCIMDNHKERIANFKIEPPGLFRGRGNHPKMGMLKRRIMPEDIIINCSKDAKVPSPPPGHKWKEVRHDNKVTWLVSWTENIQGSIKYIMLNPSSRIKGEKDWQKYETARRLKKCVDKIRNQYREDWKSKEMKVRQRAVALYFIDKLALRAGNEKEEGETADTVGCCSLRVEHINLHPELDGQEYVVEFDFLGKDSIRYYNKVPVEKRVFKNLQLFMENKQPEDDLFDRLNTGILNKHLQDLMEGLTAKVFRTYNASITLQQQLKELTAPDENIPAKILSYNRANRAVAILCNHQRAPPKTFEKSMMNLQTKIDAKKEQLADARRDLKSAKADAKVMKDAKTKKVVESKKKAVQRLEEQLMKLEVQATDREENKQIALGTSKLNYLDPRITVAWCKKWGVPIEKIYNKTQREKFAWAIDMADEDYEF
Method in brief: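 Human Top1 expressed in baculovirus and purified. Substrate is a 117-bp oligonucleotide carrying the pBluescript SK(−) cleavage sites, 3′-end-labeled by Klenow fill-in with [α-32P]dGTP. Compound at 0.1, 1, 10, 100 μM; reaction stopped with 0.5% SDS (final) plus formamide loading dye.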

DU-145 [8] = assay: Growth inhibition of human DU145 cells after 48 hrs by sulforhodamine B assay; type: functional; settings: DU-145, 48 h; method in brief: as §1
SF-539 [9] = assay: Growth inhibition of human SF539 cells after 48 hrs by sulforhodamine B assay; type: functional; settings: SF-539, 48 h; method in brief: as §1
OVCAR-3 [10] = assay: Growth inhibition of human OVCAR3 cells at 10 uM after 48 hrs by sulforhodamine B assay; type: functional, cell-based
Method in brief: (§2)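 NCI screen single-concentration test at 10 μM, 48 h exposure, sulforhodamine B staining. Optical density read relative to untreated control. Used as initial testing to decide whether multi-dose GI50 testing was warranted.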

HOP-62 [11] = assay: Growth inhibition of human HOP62 cells at 10 uM after 48 hrs by sulforhodamine B assay; type: functional, cell-based; method in brief: as §2
MCF7 [12] = assay: Growth inhibition of human MCF7 cells at 10 uM after 48 hrs by sulforhodamine B assay; type: functional, cell-based; method in brief: as §2
UACC-62 [13] = assay: Growth inhibition of human UACC62 cells at 10 uM after 48 hrs by sulforhodamine B assay; type: functional, cell-based; method in brief: as §2
DU-145 [14] = assay: Growth inhibition of human DU145 cells at 10 uM after 48 hrs by sulforhodamine B assay; type: functional, cell-based; method in brief: as §2
SF-539 [15] = assay: Growth inhibition of human SF539 cells at 10 uM after 48 hrs by sulforhodamine B assay; type: functional, cell-based; method in brief: as §2
SN12C [16] = assay: Growth inhibition of human SN12C cells at 10 uM after 48 hrs by sulforhodamine B assay; type: functional, cell-based; method in brief: as §2
HCT-116 [17] = assay: Growth inhibition of human HCT116 cells at 10 uM after 48 hrs by sulforhodamine B assay; type: functional, cell-based; method in brief: as §2

Compound	GI50 (HCT-116 [1])	GI50 (SN12C [2])	GI50 (HOP-62 [3])	GI50 (OVCAR-3 [4])	GI50 (MCF7 [5])	GI50 (UACC-62 [6])	inhibition [7]	GI50 (DU-145 [8])	GI50 (SF-539 [9])	growth inhibition (GI) (OVCAR-3 [10])	growth inhibition (GI) (HOP-62 [11])	growth inhibition (GI) (MCF7 [12])	growth inhibition (GI) (UACC-62 [13])	growth inhibition (GI) (DU-145 [14])	growth inhibition (GI) (SF-539 [15])	growth inhibition (GI) (SN12C [16])	growth inhibition (GI) (HCT-116 [17])
COc1cc2c3c(n(CCCN4CCOCC4)c(=O)c2cc1OC)-c1ncccc1C3=O	0.22 µM	0.52 µM	0.3 µM	0.37 µM	0.052 µM	0.1 µM	Active	0.31 µM									
COc1cc2c3c(n(CCCN(C)C)c(=O)c2cc1OC)-c1ncccc1C3=O	1.6 µM	3.2 µM	3.4 µM	3.6 µM	0.44 µM	13 µM	Active	1.7 µM	4.1 µM								
COc1cnc2c(c1)C(=O)c1c-2n(CCCN(C)C)c(=O)c2cc(OC)c(OC)cc12	1.5 µM	3.6 µM	0.92 µM	2.9 µM	0.13 µM	3.9 µM	Active	0.88 µM	1.1 µM								
COc1cnc2c(c1)C(=O)c1c-2n(CCCN(C)C)c(=O)c2cc([N+](=O)[O-])ccc12	0.074 µM	0.057 µM	0.054 µM	0.14 µM	0.024 µM	0.052 µM	Active	0.051 µM	0.078 µM								
COc1cc2c3c(n(CCCN(C)C)c(=O)c2cc1OC)-c1ccncc1C3=O	0.62 µM	8.5 µM	6.5 µM	7.4 µM	3.9 µM	> 100 µM	Active	2.9 µM	12 µM								
COc1cnc2c(c1)C(=O)c1c-2n(CCCN2CCOCC2)c(=O)c2cc(OC)c(OC)cc12	0.33 µM	0.34 µM	0.24 µM	0.31 µM	0.1 µM	0.22 µM	Active	0.34 µM	0.27 µM								
COc1ccc2c(n1)C(=O)c1c-2n(CCCN(C)C)c(=O)c2cc(OC)c(OC)cc12							Active			Active	Active	Active	Active	Active	Active	Active	Active
CC[C@@]1(O)C(=O)OCc2c1cc1n(c2=O)Cc2cc3ccccc3nc2-1 [CAMPTOTHECIN]					0.013 µM												
COc1cnc2c(c1)C(=O)c1c-2n(CCCN2CCOCC2)c(=O)c2cc([N+](=O)[O-])ccc12	0.05 µM	0.043 µM	0.051 µM	0.11 µM	0.02 µM	0.04 µM	Active	0.04 µM	0.035 µM								
COc1cc2c3c(n(CCCN4CCOCC4)c(=O)c2cc1OC)-c1cnccc1C3=O	2.5 µM	16 µM	6.5 µM	24 µM	4.1 µM	48 µM	Active	24 µM	40 µM								
COc1ccc2c(n1)C(=O)c1c-2n(CCCN2CCOCC2)c(=O)c2cc(OC)c(OC)cc12							Active			Active	Active	Active		Active	Active	Active	Active
COc1cc2c3c(n(CCCN4CCOCC4)c(=O)c2cc1OC)-c1ccncc1C3=O	0.39 µM	5.9 µM	5 µM	12 µM	1.9 µM	85 µM	Active	7.6 µM	> 100 µM								
COc1cc2c3c(n(CCCN(C)C)c(=O)c2cc1OC)-c1cccnc1C3=O							Active			Active	Active	Active	Active	Active	Active	Active	Active
COc1cnc2c(c1)C(=O)c1c-2n(CCCN(C)C)c(=O)c2ccccc12	0.34 µM	0.26 µM	0.3 µM	0.94 µM	0.21 µM	0.54 µM	Active	0.3 µM	0.57 µM								
COc1cc2c3c(n(CCCN(C)C)c(=O)c2cc1OC)-c1cnccc1C3=O							Active			Active	Active	Active	Active	Active	Active	Active	
COc1cnc2c(c1)C(=O)c1c-2n(CCCN2CCOCC2)c(=O)c2ccccc12	2.5 µM	2.6 µM	4.1 µM	6.3 µM	0.6 µM	1.7 µM	Active	3.6 µM	3.5 µM								
